From PubChem BioAssay
GASC1 inh = blocks human GASC-1 (KDM4C) demethylase activity. Q9H3R0. GST-KDM4C 2-372, H3K9me3 peptide, LANCE TR-FRET. inhibition, % at 12.5 µM. 96,000 tested, 0.15% active. AID 720574;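 active means mean replicate inhibition above about 25%, with at least 55% of replicates also reaching it, limit read from the data, passing the limit was not always enough; inconclusive means only one of those two conditions met; inactive means neither condition met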
Target sequence (Q9H3R0 2-372 limits assumed): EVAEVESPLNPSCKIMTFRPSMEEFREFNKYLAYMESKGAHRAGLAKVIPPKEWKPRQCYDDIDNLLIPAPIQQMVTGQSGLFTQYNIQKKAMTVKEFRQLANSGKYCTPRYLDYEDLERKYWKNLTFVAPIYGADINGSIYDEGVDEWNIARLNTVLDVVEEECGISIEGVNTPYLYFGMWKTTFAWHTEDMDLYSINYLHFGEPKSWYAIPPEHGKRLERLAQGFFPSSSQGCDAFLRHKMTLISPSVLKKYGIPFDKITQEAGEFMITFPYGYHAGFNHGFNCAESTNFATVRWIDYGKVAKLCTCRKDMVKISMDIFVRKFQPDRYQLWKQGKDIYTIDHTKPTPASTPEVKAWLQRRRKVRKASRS
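System: N-terminal GST-fused human GASC-1 (KDM4C) fragment, residues 2-372; amount: enzyme final amount 10 nM; incubation: reaction 30 min RT, detection step 1 h RT; medium: HEPES buffer, pH 7.5, plus ascorbate; technique: LANCE TR-FRET, Eu antibody, ULight-streptavidin, EDTA, ex 340 nm, em 618/671 nm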
T cruzi growth-1 = T. cruzi proliferation inhibition. T. cruzi beta-gal in NIH3T3, GalScreen luminescence, 90 h. inhibition, % at 8.34 µM. 77,000 tested, 5.9% active. AID 624255;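 active means mean inhibition above about 93%, with at least 55% of replicates each passing it, limit read from the data, passing the limit was not always enough; inconclusive means only one of those two conditions holds; inactive means neither condition holds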
IDH1 mut inh = IDH1 R132H (human) inhibition. inhibition, % at 10 µM. 70,000 tested, 0.18% active. AID 624101. IDH1 R132H reductase, diaphorase/resazurin fluorescence, 60 min; in the data active means inhibition above about 34%; inconclusive means no clear call, values can overlap the other calls; inactive means below about 11%;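 further: 0% = DMSO and 100% = no enzyme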
T cruzi growth-2 = blocks T. cruzi growth in NIH3T3 host cells. shares compounds with T cruzi growth-1. T. cruzi beta-gal in NIH3T3, GalScreen luminescence, 90 h. inhibition, % at 8.35 µM. 5,600 tested, 72% active;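 active means mean replicate inhibition above about 95% and at least 55% of replicates individually reaching it, limit read from the data; inconclusive means only one of the two criteria is met; inactive means neither criterion is met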
T cruzi growth-3 = blocks T. cruzi growth in NIH3T3 host cells | shares compounds with T cruzi growth-1 | T. cruzi beta-gal in NIH3T3, GalScreen luminescence, 90 h | inhibition, % at 2.09 µM | 5,600 tested, 21% active | AID 651740;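 active means mean inhibition above about 95%, with at least 55% of replicates also reaching it, limit read from the data; inconclusive means meets just one of the two conditions; inactive means meets neither condition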;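 further: plate controls were neutral control median for no effect and positive control median for full effect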
NIH3T3 tox = NIH/3T3 (mouse) viability loss; shares compounds with T cruzi growth-1; NIH/3T3 viability, CellTiter-Glo ATP luminescence, 90 h; cytotoxicity (signal decrease), % at 8.35 µM; 5,600 tested, 14% active; AID 651742;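 active means mean signal decrease across replicates above about 35% based on untreated-well scatter, with enough replicates individually passing, limit read from the data; inconclusive means no rule stated though some were filed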;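 further: 0% = median of neutral control wells and 100% = median of positive control wells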
NIH3T3 tox 2 = kills mouse NIH/3T3 fibroblasts; shares compounds with T cruzi growth-1; NIH/3T3 viability, CellTiter-Glo ATP luminescence, 90 h; inhibition, % at 24.9 µM; 5,600 tested, 56% active; AID 651744;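 active means mean loss of cell viability signal at or above a set limit, and enough replicates individually reaching it; inconclusive means meets only the mean limit or only the replicate share; inactive means meets neither condition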;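 further: 0% = median of neutral control wells and 100% = median of positive control wells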
Active calls of the source: *; ? = inconclusive; . = not tested or not shown. Only a selection was taken, and hits are over-represented in it overall.

SMILES | GASC1 inh | T cruzi growth-1 | IDH1 mut inh | T cruzi growth-2 | T cruzi growth-3 | NIH3T3 tox | NIH3T3 tox 2
COc1ccc(C#Cc2cnc3c(c2)C(=O)N([C@H](C)CO)C[C@@H](C)[C@H](CN(C)C(=O)c2ccccc2F)O3)cc1 | -2 | 21 | -1 | . | . | . | .
O=C(CSc1nc2ccccc2[nH]1)Nc1ccc2c(c1)oc1ccccc12 | . | . | 0 | . | . | . | .
CC(C)CC#Cc1cnc2c(c1)C(=O)N([C@@H](C)CO)C[C@H](C)[C@@H](CN(C)Cc1cccc(F)c1)O2 | 1 | 102* | -2 | 108* | 83 | 17 | 105*
CCN(CC)CCn1nnc2c(=O)oc3ccccc3c21 | . | . | 0 | . | . | . | .
COc1ccc(CCNc2ncnc3scc(-c4cccs4)c23)cc1OC | . | . | 3 | . | . | . | .
C[C@@H]1CCCCO[C@H](CN(C)Cc2ccc(Cl)c(Cl)c2)[C@@H](C)CN([C@@H](C)CO)C(=O)c2cc(N(C)C)ccc2O1 | 12 | 106* | -2 | 100* | 106* | 15 | 106*
CCC(=O)N1CC[C@H]2[C@@H]1c1cc(-c3ccccc3F)ccc1N(C)[C@H]2CO | 2 | 77 | . | . | . | . | .
C[C@H]1CN([C@@H](C)CO)C(=O)CCCn2cc(nn2)CO[C@@H]1CN(C)Cc1ccc(Cl)c(Cl)c1 | 0 | -65 | -1 | . | . | . | .
C[C@@H]1CN([C@H](C)CO)C(=O)c2cc(NC(=O)Nc3cccc4ccccc34)ccc2O[C@@H](C)CCCCO[C@H]1CN(C)Cc1ccccc1 | -1 | 111* | 2 | 92 | 105* | 34 | 107*
Cc1ccccc1-c1ccc([C@H]2[C@H]3CN(S(=O)(=O)c4cn(C)cn4)CCCCN3[C@H]2CO)cc1 | -2 | 114* | . | 60 | -19 | 19 | ?
C[C@@H]1CCCCO[C@H](CN(C)S(=O)(=O)c2ccc(F)cc2)[C@H](C)CN([C@H](C)CO)C(=O)c2cc(NC(=O)Nc3cccc4ccccc34)ccc2O1 | 16 | 101* | . | 104* | 108* | -12 | 15
C[C@H]1CN([C@@H](C)CO)S(=O)(=O)c2ccc(C#CCC3CCCC3)cc2O[C@H]1CN(C)C(=O)CC1CC1 | 7 | 122* | 0 | ? | 85 | -4 | 104*
Cc1cc(C(=O)Nc2ccc3c(c2)C(=O)N(C)[C@@H]2CC[C@H](CC(=O)NCc4ccc(-c5ccccc5)cc4)O[C@H]2CO3)no1 | . | 85 | . | . | . | . | .
CCOC(=O)c1c(-c2ccc(OC)cc2)csc1NC(=O)c1ccccc1[N+](=O)[O-] | . | . | -1 | . | . | . | .
CCc1cnc(N2[C@H](C#N)[C@@H](c3ccccc3)[C@@H]2CO)s1 | 2 | 36 | . | . | . | . | .
C[C@@H]1CCCCO[C@H](CN(C)S(=O)(=O)c2cccs2)[C@H](C)CN([C@@H](C)CO)C(=O)c2cc(NC(=O)Nc3ccccc3)ccc2O1 | -2 | 99* | . | 101* | 29 | 1 | 30*
CS(=O)(=O)N1CCCCN2[C@H](CO)[C@@H](c3ccc(C#Cc4ccccn4)cc3)[C@H]2C1 | 2 | ? | . | 91 | 9 | -6 | 2
CCC(=O)N1C[C@H]2[C@@H](c3ccccc31)[C@@H](CO)N2C(=O)CC | -1 | 60 | . | . | . | . | .
C[C@@H]1CN([C@@H](C)CO)S(=O)(=O)c2ccc(C#CCN(C)C)cc2O[C@H]1CN(C)Cc1ccccc1F | 0 | 116* | -4 | ? | 85 | 51* | 105*
O=C(CCCN1C(=O)c2ccccc2C1=O)Nc1ccccc1F | . | . | 0 | . | . | . | .
COC(=O)c1ccc(NC(=O)CSc2ncn(-c3ccccc3)n2)cc1 | . | . | 0 | . | . | . | .
O=C(C[C@H]1CC[C@@H]2[C@H](COC[C@@H](O)CN2S(=O)(=O)c2cccc(F)c2)O1)Nc1ccc(-c2ccccc2)cc1 | -2 | 96* | . | 103* | 60 | 50* | 101*
CO[C@H]1CN(C)C(=O)c2cc(NC(=O)C3CCCCC3)ccc2OC[C@H](C)NC[C@H]1C | 0 | 107* | 0 | 9 | -3 | 7 | 4
O=C(NO)c1ccc(C(=O)N/N=C/c2ccccc2[N+](=O)[O-])cc1 | . | . | 0 | . | . | . | .
Cc1ccc(CN2C(=O)C(O)(CC(=O)c3c(C)coc3C)c3cc(Cl)ccc32)cc1 (stereo unspecified) | . | . | 0 | . | . | . | .
SMILES | GASC1 inh | T cruzi growth-1 | IDH1 mut inh | T cruzi growth-2 | T cruzi growth-3 | NIH3T3 tox | NIH3T3 tox 2
Cc1ccc(S(=O)(=O)N(C)C[C@H]2OCCCC[C@@H](C)Oc3ccc(NC(=O)Cc4ccccc4)cc3C(=O)N([C@@H](C)CO)C[C@H]2C)cc1 | -1 | 108* | . | 106* | 61 | -19 | -3
C/C=C1\C(O[C@@H]2O[C@H](CO)[C@@H](O)[C@H](O)[C@H]2O)OC=C(C(=O)OC)C1CC(=O)OC[C@@H]1[C@H](C)[C@@H](OC(=O)CC2C(C(=O)OC)=COC(O[C@@H]3O[C@H](CO)[C@@H](O)[C@H](O)[C@H]3O)/C2=C\C)C[C@H]1C(CO)CO (stereo partly specified) | . | . | 0 | . | . | . | .
C[C@@H]1CN([C@@H](C)CO)C(=O)c2cccc(NC(=O)Nc3ccc(F)cc3)c2O[C@H]1CN(C)Cc1ccc(Cl)c(Cl)c1 | -5 | 71 | . | . | . | . | .
N#C[C@@H]1[C@H](c2ccc(C#CC3CCCCC3)cc2)[C@@H](CO)N1C(=O)Nc1ccc(F)cc1 | -4 | . | . | . | . | . | .
C[C@@H]1CCCCO[C@@H](CN(C)CC2CCCCC2)[C@H](C)CN([C@@H](C)CO)C(=O)c2cc(NC(=O)NC3CCCCC3)ccc2O1 | -2 | 99* | 3 | 109* | 73 | -5 | 106*
C[C@@H]1CN([C@H](C)CO)C(=O)c2cc(C#CCc3ccccc3)cnc2O[C@H]1CN(C)Cc1cccc(F)c1 | 0 | 72 | 1 | . | . | . | .
Cc1ccc(S(=O)(=O)N(C)C[C@@H]2OCCCC[C@@H](C)Oc3ccc(NS(=O)(=O)c4ccc(Cl)cc4)cc3C(=O)N([C@@H](C)CO)C[C@@H]2C)cc1 | 0 | 110* | . | 100* | 113* | 10 | 46*
C[C@@H]1CN([C@@H](C)CO)C(=O)c2cc(NC(=O)c3ccccc3)ccc2O[C@@H](C)CCCCO[C@H]1CN(C)C(=O)CCCN(C)C | -2 | 47 | -1 | . | . | . | .
